Assay results reported in ChEMBL document CHEMBL2040780, “Antiarrhythmic properties of phenylpiperazine derivatives of phenytoin with α₁-adrenoceptor affinities” (Bioorg Med Chem, 2012).
Calls of active or inactive are those of the source. No cut-off for these calls is given here.

Legend:
Rattus norvegicus [1] = test: Antiarrhythmic activity in iv dosed Wistar rat assessed as protection against adrenaline-induced extrasystoles administered 15 mins prior to adrenaline-challenge; assay type: functional, organism-based; settings: Heart
How it was run: (§1)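 Szekeres model in male Wistar rats anaesthetised with thiopental (60 mg/kg ip). Test compound given iv in water (2.5–10 mg/kg) 15 min before adrenaline 20 µg/kg iv. Scored for extrasystoles, bigeminy and mortality; activity means no premature beats and inhibited arrhythmia versus controls.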

Rattus norvegicus [2] = test: Antiarrhythmic activity in iv dosed Wistar rat assessed as protection against adrenaline-induced bigeminy administered 15 mins prior to adrenaline-challenge; assay type: functional, organism-based; settings: Heart; how it was run: as §1
Rattus norvegicus [3] = test: Antiarrhythmic activity in iv dosed Wistar rat assessed as protection against adrenaline-induced arrhythmia administered 15 mins prior to adrenaline-challenge; assay type: functional; settings: Heart; how it was run: as §1
[4] = biological target: T1, Adrenergic receptor alpha-1 (Rattus norvegicus, UniProt P15823+P23944+P43140); test: Displacement of [3H]prazosin from alpha1 adrenoceptor in rat cerebral cortex after 30 mins by microbeta scintillation counting; assay type: tissue-based
T1 sequence (P15823 whole entry): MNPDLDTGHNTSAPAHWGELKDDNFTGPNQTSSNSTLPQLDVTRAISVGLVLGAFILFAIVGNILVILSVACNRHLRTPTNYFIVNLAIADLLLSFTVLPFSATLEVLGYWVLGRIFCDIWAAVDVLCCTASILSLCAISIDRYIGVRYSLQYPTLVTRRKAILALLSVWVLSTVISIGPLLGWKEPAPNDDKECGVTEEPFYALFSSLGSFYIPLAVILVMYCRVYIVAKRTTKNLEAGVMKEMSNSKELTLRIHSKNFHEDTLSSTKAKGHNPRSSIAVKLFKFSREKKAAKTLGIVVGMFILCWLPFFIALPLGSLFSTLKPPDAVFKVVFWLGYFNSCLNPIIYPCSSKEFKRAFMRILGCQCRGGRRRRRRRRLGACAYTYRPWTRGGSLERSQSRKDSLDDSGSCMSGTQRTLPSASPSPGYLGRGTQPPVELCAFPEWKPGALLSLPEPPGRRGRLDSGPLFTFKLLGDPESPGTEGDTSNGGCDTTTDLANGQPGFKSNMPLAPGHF
T1 sequence (P23944 whole entry): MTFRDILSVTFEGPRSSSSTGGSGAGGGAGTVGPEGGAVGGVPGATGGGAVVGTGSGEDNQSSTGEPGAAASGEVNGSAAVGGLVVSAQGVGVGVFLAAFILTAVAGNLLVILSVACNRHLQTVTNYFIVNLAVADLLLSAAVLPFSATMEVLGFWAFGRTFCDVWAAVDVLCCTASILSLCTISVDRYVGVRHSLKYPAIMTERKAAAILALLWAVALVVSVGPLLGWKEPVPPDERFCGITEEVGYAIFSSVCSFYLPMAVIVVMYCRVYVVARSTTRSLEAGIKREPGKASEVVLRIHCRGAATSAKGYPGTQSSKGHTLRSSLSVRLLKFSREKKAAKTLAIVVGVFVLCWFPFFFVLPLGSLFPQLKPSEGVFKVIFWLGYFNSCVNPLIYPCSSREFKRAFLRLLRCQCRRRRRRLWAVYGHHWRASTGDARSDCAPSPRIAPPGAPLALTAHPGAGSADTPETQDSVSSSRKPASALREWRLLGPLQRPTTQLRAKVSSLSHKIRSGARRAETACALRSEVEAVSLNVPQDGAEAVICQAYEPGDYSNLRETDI
T1 sequence (P43140 whole entry): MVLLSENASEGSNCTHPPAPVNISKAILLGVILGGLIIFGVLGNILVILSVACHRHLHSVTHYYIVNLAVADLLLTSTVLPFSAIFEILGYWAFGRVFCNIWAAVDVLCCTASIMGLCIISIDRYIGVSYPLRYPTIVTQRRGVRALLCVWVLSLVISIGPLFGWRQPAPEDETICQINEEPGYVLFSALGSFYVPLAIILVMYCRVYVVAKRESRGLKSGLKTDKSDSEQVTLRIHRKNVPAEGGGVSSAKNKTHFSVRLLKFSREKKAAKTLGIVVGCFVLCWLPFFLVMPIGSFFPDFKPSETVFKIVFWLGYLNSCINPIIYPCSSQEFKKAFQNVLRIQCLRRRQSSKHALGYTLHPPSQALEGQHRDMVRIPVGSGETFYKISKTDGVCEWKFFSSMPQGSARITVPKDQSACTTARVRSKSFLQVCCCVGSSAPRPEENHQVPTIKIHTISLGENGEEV
How it was run: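 Rat cerebral cortex homogenised in ice-cold 50 mM Tris-HCl (pH 7.6 at 25 °C), washed twice at 20000×g and resuspended at 10 mg wet weight/ml. Incubated with [3H]prazosin (19.5 Ci/mmol) and test compound for 30 min at 25 °C. Nonspecific binding defined with 10 µM phentolamine. GF/B filtration, scintillation counting, three-parameter logistic competition fit.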

Rattus norvegicus [5] = test: Antiarrhythmic activity in Wistar rat assessed as effect on heart beat at 2.5 mg/kg, iv after 1 min; assay type: functional
How it was run: (§2)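 Male Wistar rats (180–250 g), anaesthetised with thiopental 60 mg/kg ip. Compound given iv in water at 10 mg/kg, or at a lower starting dose of 5 or 2.5 mg/kg. Standard lead II ECG recorded at 50 mm/s just before dosing and at 1, 5 and 15 min after. Heart rate and P–Q, Q–T and QRS intervals were read. n=6 per group, mean ± SEM, one-way ANOVA.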

Rattus norvegicus [6] = test: Antiarrhythmic activity in Wistar rat assessed as effect on heart beat at 2.5 mg/kg, iv after 5 mins; assay type: functional; how it was run: as §2
Rattus norvegicus [7] = test: Antiarrhythmic activity in Wistar rat assessed as effect on heart beat at 2.5 mg/kg, iv after 15 mins; assay type: functional; how it was run: as §2
Rattus norvegicus [8] = test: Cardiotoxicity in Wistar rat assessed as effect on P-Q interval at 2.5 mg/kg, iv after 1 min; assay type: toxicity, organism-based; parameters: dose 2.5 mg/kg, route intravenous; settings: in vivo; how it was run: as §2
Rattus norvegicus [9] = test: Cardiotoxicity in Wistar rat assessed as effect on P-Q interval at 2.5 mg/kg, iv after 5 mins; assay type: toxicity, organism-based; parameters: dose 2.5 mg/kg, route intravenous; settings: in vivo; how it was run: as §2
Rattus norvegicus [10] = test: Cardiotoxicity in Wistar rat assessed as effect on P-Q interval at 2.5 mg/kg, iv after 15 mins; assay type: toxicity, organism-based; parameters: dose 2.5 mg/kg, route intravenous; settings: in vivo, 0.25 h; how it was run: as §2
Rattus norvegicus [11] = test: Cardiotoxicity in Wistar rat assessed as effect on Q-T interval at 2.5 mg/kg, iv after 1 min; assay type: toxicity, organism-based; parameters: dose 2.5 mg/kg, route intravenous; settings: in vivo; how it was run: as §2
Rattus norvegicus [12] = test: Cardiotoxicity in Wistar rat assessed as effect on Q-T interval at 2.5 mg/kg, iv after 5 mins; assay type: toxicity, organism-based; parameters: dose 2.5 mg/kg, route intravenous; settings: in vivo; how it was run: as §2
Rattus norvegicus [13] = test: Cardiotoxicity in Wistar rat assessed as effect on Q-T interval at 2.5 mg/kg, iv after 15 mins; assay type: toxicity, organism-based; parameters: dose 2.5 mg/kg, route intravenous; settings: in vivo, 0.25 h; how it was run: as §2
Rattus norvegicus [14] = test: Cardiotoxicity in Wistar rat assessed as effect on QRS interval at 2.5 mg/kg, iv after 1 min; assay type: toxicity, organism-based; parameters: dose 2.5 mg/kg, route intravenous; settings: in vivo; how it was run: as §2
Rattus norvegicus [15] = test: Cardiotoxicity in Wistar rat assessed as effect on QRS interval at 2.5 mg/kg, iv after 5 mins; assay type: toxicity, organism-based; parameters: dose 2.5 mg/kg, route intravenous; settings: in vivo; how it was run: as §2
Rattus norvegicus [16] = test: Cardiotoxicity in Wistar rat assessed as effect on QRS interval at 2.5 mg/kg, iv after 15 mins; assay type: toxicity, organism-based; parameters: dose 2.5 mg/kg, route intravenous; settings: in vivo, 0.25 h; how it was run: as §2
Rattus norvegicus [17] = test: Antiarrhythmic activity in Wistar rat assessed as protection against adrenaline-induced extrasystoles at 2.5 to 10 mg/kg, iv administered 15 mins prior to adrenaline-challenge; assay type: functional, organism-based; settings: Heart; how it was run: as §1
Rattus norvegicus [18] = test: Antiarrhythmic activity in Wistar rat assessed as protection against adrenaline-induced bigeminy at 2.5 to 10 mg/kg, iv administered 15 mins prior to adrenaline-challenge; assay type: functional, organism-based; settings: Heart; how it was run: as §1
Rattus norvegicus [19] = test: Antiarrhythmic activity in barium chloride-induced Wistar rat arrhythmia model assessed as protection against mortality at 2.5 to 10 mg/kg, iv administered 15 mins prior to barium chloride-challenge; assay type: functional, organism-based; settings: Heart
How it was run: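 Szekeres model in male Wistar rats. Activity is gradual disappearance of arrhythmia with restored sinus rhythm; protection against disturbances and death scored. Groups of 6 animals.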

Rattus norvegicus [20] = test: Hypotensive activity in normotensive Wistar rat assessed as decrease in systolic blood pressure at 2.5 to 10 mg/kg, iv after 1 min measured up to 60 mins; assay type: organism-based, Artery; parameters: dose 2.5-10 mg/kg, route intravenous; settings: in vivo
How it was run: (§3)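 Right carotid artery cannulated with heparin-saline-filled tubing for blood pressure recording. After 5 min stabilisation, compound injected iv into the caudal vein (2.5–10 mg/kg, 1 ml/kg). Systolic and diastolic pressure followed for 60 min. n=6 per group, mean ± SEM, one-way ANOVA.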

Rattus norvegicus [21] = test: Hypotensive activity in normotensive Wistar rat assessed as decrease in diastolic blood pressure at 2.5 to 10 mg/kg, iv after 1 min measured up to 60 mins; assay type: organism-based, Artery; parameters: dose 2.5-10 mg/kg, route intravenous; settings: in vivo; how it was run: as §3

`c1ccc(CC2=NCCN2)cc1` [TOLAZOLINE] was tested, and the Activity (Rattus norvegicus [1]) was “Active”, the Activity (Rattus norvegicus [2]) was “Active” and the ED50 (Rattus norvegicus [3]) was 3.4 mg/kg.
For `COc1ccccc1N1CCN(CCCCN2C(=O)N(C)C(=O)C2(c2ccccc2)c2ccccc2)CC1.Cl`, the Ki [4] was 4.7 nM, the pKi [4] was 8.33 and the Activity (Rattus norvegicus [5]) was 338 min⁻¹. The Activity (Rattus norvegicus [6]) was 333 min⁻¹, the Activity (Rattus norvegicus [7]) was 346 min⁻¹ and the Activity (Rattus norvegicus [8]) was 50 ms. It also gave an Activity (Rattus norvegicus [9]) of 51 ms, an Activity (Rattus norvegicus [10]) of 49 ms and an Activity (Rattus norvegicus [11]) of 83 ms. The Activity (Rattus norvegicus [12]) was 81 ms, the Activity (Rattus norvegicus [13]) was 86 ms and the Activity (Rattus norvegicus [14]) was 22 ms. The Activity (Rattus norvegicus [15]) was 22 ms, the Activity (Rattus norvegicus [16]) was 22 ms and the Activity (Rattus norvegicus [17]) was “Active”. The Activity (Rattus norvegicus [18]) was “Active”, the Activity (Rattus norvegicus [19]) was “Active” and the ED50 (Rattus norvegicus [3]) was 0.1 mg/kg. For the same compound, the Activity (Rattus norvegicus [20]) was “Toxic” and the Activity (Rattus norvegicus [21]) was “Toxic”.
